Blank lines part the entries; values can stand above or below the compound they belong to. Active and inactive are the calls of the source. No cut-off for these calls is given here.
Key:
[1] = Drug localization in nucleus of DM1-patient derived myotubes at 5 uM measured after 24 hrs by live-cell fluorescence microscopy; format: ADME, subcellular; details: human, myotube
Method in brief: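 DM1 patient myotubes bearing 1300 r(CUG) repeats given 5 μM agent; subcellular localization followed via intrinsic fluorescence of the H RNA-binding modules.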

[2] = Cytotoxicity against DM1-patient derived myotubes assessed as change in cellular morphology at 5 uM measured after 48 hrs; details: human, myotube
Method in brief: (§1)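 Cell morphology of DM1 patient-derived myotubes inspected during 48 h splicing treatment at 5 μM; agents altering morphology were re-tested at 1 μM.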

r(CUG) repeat expansion [3] = experiment: Binding affinity to r(CUG)exp RNA repeat in DM1-patient derived myotubes assessed as improvement in MBNL1 exon 5 splicing defect at 0.04 to 1 uM measured after 48 hrs by RT-qPCR analysis relative to control; format: tissue-based; details: Homo sapiens, Myotube, dose 0.04-1 µM
Method in brief: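 Dose–response for MBNL1 exon 5 splicing rescue in DM1 patient myotubes (1300 r(CUG) repeats) after 48 h treatment; n = 6, SD, one-way ANOVA.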

r(CUG) repeat expansion [4] = experiment: Binding affinity to CASK r(CUG)16 RNA repeat in DM1 patient-derived myotubes at 1 uM measured after 48 hrs by RT-qPCR analysis; details: Homo sapiens, Myotube
Method in brief: (§2)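 Transcript levels, either DMPK or r(CUG) repeat-containing mRNAs, quantified by RT-qPCR in treated DM1 myotubes; n = 6, one-way ANOVA.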

r(CUG) repeat expansion [5] = experiment: Binding affinity to [5'-32P]-r(CUG)10 RNA (unknown origin) assessed as induction of RNA cleavage at 5 uM measured after 24 hrs by gel electrophoresis method relative to control; format: nucleic-acid assay
Method in brief: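 5′-radiolabeled r(CUG)10 incubated with agent; cleavage fragments resolved by gel electrophoresis; n = 3, one-way ANOVA.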

Nucleic Acid = experiment: Binding affinity to r(CG)8 RNA repeat (unknown origin) measured after 10 mins by fluorescence assay; format: nucleic-acid assay
r(CUG) repeat expansion [6] = experiment: Binding affinity to SCUBE2 r(CUG)7 RNA repeat in DM1 patient-derived myotubes at 1 uM measured after 48 hrs by RT-qPCR analysis; details: Homo sapiens, Myotube; method in brief: as §2
r(CUG) repeat expansion [7] = experiment: Binding affinity to r(CUG)exp RNA repeat in DM1-patient derived myotubes assessed as reduction in number of r(CUG)exp-MBNL1 foci at 1 uM measured after 48 hrs by RNA fluorescence in situ hybridization assay; parameters: scale not given: the % may be the effect or the level left; details: Homo sapiens, Myotube
Method in brief: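 Nuclear foci counted in DM1 myotubes by confocal imaging: MBNL1 by immunofluorescence, r(CUG)exp by RNA FISH. Foci per nucleus from 40 nuclei per replicate, n = 3; Student's t-test.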

Myotube [8] = experiment: Effect on DMPK transcription in wild type human myotubes at 0.04 to 1 uM measured after 48 hrs by RT-qPCR analysis; format: functional; details: dose 0.04-1 µM
r(CUG) repeat expansion [9] = experiment: Binding affinity to LRP8 r(CUG)11 RNA repeat repeat in DM1 patient-derived myotubes at 1 uM measured after 48 hrs by RT-qPCR analysis; details: Homo sapiens, Myotube; method in brief: as §2
[10] = Reduction in DMPK transcription in DM1-patient derived myotubes at 0.04 to 1 uM measured after 48 hrs by RT-qPCR analysis; format: functional, Homo sapiens, Myotube; parameters: scale not given: the % may be the effect or the level left; details: dose 0.04-1 µM; method in brief: as §2
r(CUG) repeat expansion [11] = experiment: Binding affinity to wild-type DMPK r(CUG)20 RNA repeat in DM1 patient-derived myotubes at 1 uM measured after 48 hrs by RT-qPCR analysis; details: Homo sapiens, Myotube; method in brief: as §2
r(CUG) repeat expansion [12] = experiment: Binding affinity to r(CUG)12 RNA repeat (unknown origin) measured after 10 mins by fluorescence assay; format: nucleic-acid assay
r(CUG) repeat expansion [13] = experiment: Binding affinity to MAP3K4 r(CUG)11 RNA repeat in DM1 patient-derived myotubes at 1 uM measured after 48 hrs by RT-qPCR analysis; format: tissue-based; details: Homo sapiens, Myotube; method in brief: as §2
Myotube [14] = experiment: Effect on alternative splicing of MAP4K4 exon 22a in DM1-patient derived myotubes at 0.04 to 1 uM measured after 48 hrs by RT-qPCR analysis; format: functional; details: Homo sapiens, dose 0.04-1 µM
Myotube [15] = experiment: Effect on MBNL1 exon 5 splicing in wild type human myotubes at 0.04 to 1 uM measured after 48 hrs by RT-qPCR analysis; format: functional; details: dose 0.04-1 µM
r(CUG) repeat expansion [16] = experiment: Binding affinity to SORCS2 r(CUG)7 RNA repeat in DM1 patient-derived myotubes at 1 uM measured after 48 hrs by RT-qPCR analysis; details: Homo sapiens, Myotube; method in brief: as §2
[17] = Cytotoxicity against DM1-patient derived myotubes assessed as change in cellular morphology at 1 uM measured after 48 hrs; details: human, myotube; method in brief: as §1
r(CUG) repeat expansion [18] = experiment: Binding affinity to r(CUG)exp RNA repeat in DM1-patient derived myotubes assessed as improvement in MBNL1 exon 5 splicing defect measured after 48 hrs by RT-qPCR analysis; format: tissue-based; details: Homo sapiens, Myotube, dose 0.04-1 µM
r(CUG) repeat expansion [19] = experiment: Binding affinity to r(CUG)exp RNA repeat in DM1-patient derived myotubes assessed as improvement in MBNL1 exon 5 splicing defect at 0.2 uM measured after 48 hrs by RT-qPCR analysis relative to control; details: Homo sapiens, Myotube
Method in brief: (§3)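 DM1 patient-derived myotubes (1300 r(CUG) repeats) treated 48 h, then MBNL1 exon 5 splicing rescue measured. Single-dose screens at 5 μM or 1 μM, where 1 μM was used if 5 μM altered morphology, n = 3. Dose–response also run, n = 6. SD shown; one-way ANOVA.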

Myotube [20] = experiment: Effect on DMPK transcription in DM1-patient derived myotubes at 0.04 to 1 uM measured after 48 hrs by RT-qPCR analysis; format: functional; details: Homo sapiens, dose 0.04-1 µM; method in brief: as §2
r(CUG) repeat expansion [21] = experiment: Binding affinity to 5'-biotinylated r(CUG)12 RNA repeat (unknown origin) assessed as disruption of r(CUG)12-His-tagged MBNL1 complex formation preincubated for 15 mins followed by MBNL1 addition and measured after 15 mins by TR-FRET assay; format: nucleic-acid assay
r(CUG) repeat expansion [22] = experiment: Binding affinity to r(CUG)exp RNA repeat in DM1-patient derived myotubes assessed as improvement in MBNL1 exon 5 splicing defect at 1 uM measured after 48 hrs by RT-qPCR analysis relative to control; details: Homo sapiens, Myotube; method in brief: as §3

SMILES: COCCN(CC(=O)N(CCCNC(=O)CCCOc1cccc(-c2nc3ccc(-c4nc5cc(N6CCN(C)CC6)ccc5[nH]4)cc3[nH]2)c1)CC(N)=O)C(=O)CN(CCN)C(=O)CN(Cc1ccc(OC)cc1)C(=O)CN(CCN)C(=O)CCCOc1cccc(-c2nc3ccc(-c4nc5cc(N6CCN(C)CC6)ccc5[nH]4)cc3[nH]2)c1
Drug uptake [1]: Active | Activity [2]: Non-Toxic

SMILES: CNCCCCN(CC(=O)N(CCN)CC(=O)N(CCCNC(=O)CCCOc1cccc(-c2nc3ccc(-c4nc5cc(N6CCN(C)CC6)ccc5[nH]4)cc3[nH]2)c1)CC(=O)NCCCCCC(=O)NCCCCNCCCNC(=O)c1csc(-c2csc(CCNC(=O)[C@@H](NC(=O)[C@@H](C)[C@H](O)[C@@H](C)NC(=O)[C@@H](NC(=O)c3nc([C@H](CC(N)=O)NC[C@H](N)C(N)=O)nc(N)c3C)[C@@H](O[C@@H]3O[C@@H](CO)[C@@H](O)[C@H](O)[C@@H]3O[C@@H]3O[C@H](CO)[C@@H](O)[C@H](OC(N)=O)[C@@H]3O)c3cnc[nH]3)[C@@H](C)O)n2)n1)C(=O)CN(C)C(=O)CN(CCCn1ccnc1)C(=O)CCCOc1cccc(-c2nc3ccc(-c4nc5cc(N6CCN(C)CC6)ccc5[nH]4)cc3[nH]2)c1
Activity (r(CUG) repeat expansion [3]): 30% | Activity (r(CUG) repeat expansion [4]): inactive | Activity (r(CUG) repeat expansion [5]): > 70% | Activity (Nucleic Acid): inactive | Activity (r(CUG) repeat expansion [6]): inactive | Activity (r(CUG) repeat expansion [7]): 30% | Activity (Myotube [8]): inactive | Activity (r(CUG) repeat expansion [9]): inactive | Activity [10]: 35% | Activity (r(CUG) repeat expansion [11]): inactive | EC50 (r(CUG) repeat expansion [12]): 120 nM | Activity (r(CUG) repeat expansion [13]): inactive | Activity (Myotube [14]): inactive | Activity (Myotube [15]): inactive | Activity (r(CUG) repeat expansion [16]): inactive

SMILES: CCCN(CC(=O)N(CCCNC(=O)CCCOc1cccc(-c2nc3ccc(-c4nc5cc(N6CCN(C)CC6)ccc5[nH]4)cc3[nH]2)c1)CC(N)=O)C(=O)CN(CCO)C(=O)CN(CCN)C(=O)CN(CCN1CCOCC1)C(=O)CCCOc1cccc(-c2nc3ccc(-c4nc5cc(N6CCN(C)CC6)ccc5[nH]4)cc3[nH]2)c1
Drug uptake [1]: Active | Activity [2]: Non-Toxic

SMILES: CNCCCCN(CC(=O)N(CCN)CC(=O)N(CCCNC(=O)CCCOc1cccc(-c2nc3ccc(-c4nc5cc(N6CCN(C)CC6)ccc5[nH]4)cc3[nH]2)c1)CC(N)=O)C(=O)CN(C)C(=O)CN(CCCn1ccnc1)C(=O)CCCOc1cccc(-c2nc3ccc(-c4nc5cc(N6CCN(C)CC6)ccc5[nH]4)cc3[nH]2)c1
Drug uptake [1]: Active | Activity [17]: Non-Toxic | Activity (Nucleic Acid): inactive | Activity (r(CUG) repeat expansion [18]): Dose-dependent effect | Activity (r(CUG) repeat expansion [19]): 7% | Activity (r(CUG) repeat expansion [7]): 20% | EC50 (r(CUG) repeat expansion [12]): 106 nM | Activity [2]: Toxic | Activity (Myotube [20]): inactive | IC50 (r(CUG) repeat expansion [21]): 2800 nM | Activity (r(CUG) repeat expansion [22]): Active | Activity (Myotube [14]): inactive | Activity (Myotube [15]): inactive

The next lines start with results.

Drug uptake [1]: Active
SMILES: CNCCCCN(CC(=O)N(CCC(=O)N1CCCC1)CC(=O)N(CCCNC(=O)CCCOc1cccc(-c2nc3ccc(-c4nc5cc(N6CCN(C)CC6)ccc5[nH]4)cc3[nH]2)c1)CC(N)=O)C(=O)CN(CCO)C(=O)CN(CCC(=O)N1CCCC1)C(=O)CCCOc1cccc(-c2nc3ccc(-c4nc5cc(N6CCN(C)CC6)ccc5[nH]4)cc3[nH]2)c1
Activity [2]: Non-Toxic

Drug uptake [1]: Active
SMILES: CCCN(CC(=O)N(CCCCNC)CC(=O)N(C)CC(=O)N(CCCNC(=O)CCCOc1cccc(-c2nc3ccc(-c4nc5cc(N6CCN(C)CC6)ccc5[nH]4)cc3[nH]2)c1)CC(N)=O)C(=O)CN(CCO)C(=O)CCCOc1cccc(-c2nc3ccc(-c4nc5cc(N6CCN(C)CC6)ccc5[nH]4)cc3[nH]2)c1
Activity [2]: Non-Toxic

Drug uptake [1]: Active
SMILES: CNCCCCN(CC(=O)N(CCN)CC(=O)N(CCCNC(=O)CCCOc1cccc(-c2nc3ccc(-c4nc5cc(N6CCN(C)CC6)ccc5[nH]4)cc3[nH]2)c1)CC(N)=O)C(=O)CN(Cc1ccccc1)C(=O)CN(C)C(=O)CCCOc1cccc(-c2nc3ccc(-c4nc5cc(N6CCN(C)CC6)ccc5[nH]4)cc3[nH]2)c1
Activity [2]: Non-Toxic

Source: ChEMBL document CHEMBL4706762, “Massively Parallel Optimization of the Linker Domain in Small Molecule Dimers Targeting a Toxic r(CUG) Repeat Expansion” (ACS Med Chem Lett, 2021)
